Source: ChEMBL document CHEMBL1275253, “Human antimicrobial peptide LL-37 induces MefE/Mel-mediated macrolide resistance in Streptococcus pneumoniae” (2010)
Values after ≈ are worked out from the molar mass of the structure shown.

What was measured:
Assay type in all cases: functional
Streptococcus pneumoniae [1] = assay: Antimicrobial activity against wild-type Streptococcus pneumoniae GA17457 by microdilution method
Outline: (§1)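 Broth microdilution adapted for cationic antimicrobial peptides. Cultures grown to OD600 0.4 without inducer. Bacteria at a final 2 × 10^5/ml in 5-fold-diluted TH medium with 0.5% yeast extract, added to serial dilutions of test agent. After 1 h at 37°C, samples plated on blood agar and incubated 16 h at 37°C with 5% CO2. MIC and MBC read. At least three independent experiments; one representative shown.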

Streptococcus pneumoniae [2] = assay: Antimicrobial activity against Streptococcus pneumoniae XZ7042 expressing PmefE-lacZ gene induced by pretreatment with 1 ug/ml of erythromycin for 1 hr by microdilution method
Outline: (§2)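 Cultures grown to OD600 0.4, split and pre-exposed 1 h to 1 μg/ml erythromycin. Final 2 × 10^5 bacteria/ml in 5-fold-diluted TH with 0.5% yeast extract, added to serial dilutions. After 1 h at 37°C, plated on blood agar. […] At least three independent experiments; one representative shown.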

Streptococcus pneumoniae [3] = assay: Antimicrobial activity against mega::aad9-positive Streptococcus pneumoniae XZ8004 expressing PmefE-lacZ gene induced by pretreatment with 100 ug/ml of compound for 1 hr by microdilution method
Outline: (§3)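 Cultures grown to OD600 0.4, then split and pre-exposed 1 h to subinhibitory LL-37: 200 μg/ml for GA17457 and XZ7042, 50 for XZ8006 and XZ8009, 100 for XZ8004. Cells then at a final 2 × 10^5/ml in 5-fold-diluted TH with 0.5% yeast extract, added to serial dilutions. […] At least three independent experiments.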

Streptococcus pneumoniae [4] = assay: Antimicrobial activity against mega::aad9-positive Streptococcus pneumoniae XZ8004 by Etest method
Streptococcus pneumoniae [5] = assay: Antimicrobial activity against mega::aad9-positive Streptococcus pneumoniae XZ8004 by microdilution method; outline: as §1
Streptococcus pneumoniae [6] = assay: Antimicrobial activity against Streptococcus pneumoniae XZ7042 expressing PmefE-lacZ gene induced by pretreatment with 200 ug/ml of compound for 1 hr by microdilution method; outline: as §3
Streptococcus pneumoniae [7] = assay: Antimicrobial activity against wild-type Streptococcus pneumoniae GA17457 expressing PmefE-lacZ gene induced by pretreatment with 200 ug/ml of compound for 1 hr by microdilution method; outline: as §3
Streptococcus pneumoniae [8] = assay: Antimicrobial activity against wild-type Streptococcus pneumoniae GA17457 expressing PmefE-lacZ gene induced by pretreatment with 1 ug/ml of erythromycin for 1 hr by microdilution method; outline: as §2
Streptococcus pneumoniae [9] = assay: Antimicrobial activity against mefE-mel::aph3-positive Streptococcus pneumoniae XZ8009 by microdilution method; outline: as §1
Streptococcus pneumoniae [10] = assay: Antimicrobial activity against mega::aad9-positive Streptococcus pneumoniae XZ8006 expressing PmefE-lacZ gene induced by pretreatment with 50 ug/ml of compound for 1 hr by microdilution method; outline: as §3
Streptococcus pneumoniae [11] = assay: Antimicrobial activity against Streptococcus pneumoniae XZ7042 by microdilution method; outline: as §1
Streptococcus pneumoniae [12] = assay: Antimicrobial activity against mega::aad9-positive Streptococcus pneumoniae XZ8006 by microdilution method; outline: as §1
Streptococcus pneumoniae [13] = assay: Antimicrobial activity against mefE-mel::aph3-positive Streptococcus pneumoniae XZ8009 expressing PmefE-lacZ gene induced by pretreatment with 50 ug/ml of compound for 1 hr by microdilution method; outline: as §3
Streptococcus pneumoniae [14] = assay: Antimicrobial activity against Streptococcus pneumoniae XZ7042 by Etest method
Streptococcus pneumoniae [15] = assay: Antimicrobial activity against wild-type Streptococcus pneumoniae GA17457 by Etest method
Streptococcus pneumoniae [16] = assay: Antimicrobial activity against mefE-mel::aph3-positive Streptococcus pneumoniae XZ8009 by Etest method
Streptococcus pneumoniae [17] = assay: Antimicrobial activity against mega::aad9-positive Streptococcus pneumoniae XZ8006 by Etest method
Streptococcus pneumoniae [18] = assay: Antimicrobial activity against Streptococcus pneumoniae XZ7042 expressing PmefE-lacZ gene induced by pretreatment with 200 ug/ml of LL-37 peptide for 1 hr by microdilution method; outline: as §3
Streptococcus pneumoniae [19] = assay: Antimicrobial activity against mega::aad9-positive Streptococcus pneumoniae XZ8004 expressing PmefE-lacZ gene induced by pretreatment with 100 ug/ml of LL-37 peptide for 1 hr by microdilution method; outline: as §3
Streptococcus pneumoniae [20] = assay: Antimicrobial activity against wild-type Streptococcus pneumoniae GA17457 expressing PmefE-lacZ gene induced by pretreatment with 200 ug/ml of LL-37 peptide for 1 hr by microdilution method; outline: as §3
Streptococcus pneumoniae [21] = assay: Antimicrobial activity against Streptococcus pneumoniae XZ7042 expressing PmefE-lacZ gene induced by pretreatment with 1 ug/ml of compound for 1 hr by microdilution method
Outline: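 Reporter: PmefE-lacZ integrated at bga in clinical isolate GA17457 (serotype 19A). Cultures grown to OD600 0.4, split, and grown 1 h with or without a subinhibitory 1 μg/ml inducer. […] Representative of ≥3 experiments.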

Streptococcus pneumoniae [22] = assay: Antimicrobial activity against mega::aad9-positive Streptococcus pneumoniae XZ8006 expressing PmefE-lacZ gene induced by pretreatment with 50 ug/ml of LL-37 peptide for 1 hr by microdilution method; outline: as §3
Streptococcus pneumoniae [23] = assay: Antimicrobial activity against wild-type Streptococcus pneumoniae GA17457 expressing PmefE-lacZ gene induced by pretreatment with 1 ug/ml of compound for 1 hr by microdilution method; outline: as §2
Streptococcus pneumoniae [24] = assay: Antimicrobial activity against mefE-mel::aph3-positive Streptococcus pneumoniae XZ8009 expressing PmefE-lacZ gene induced by pretreatment with 50 ug/ml of LL-37 peptide for 1 hr by microdilution method; outline: as §3

CC[C@H](C)[C@H](NC(=O)[C@H](CCCCN)NC(=O)[C@H](CCC(=O)O)NC(=O)[C@H](CCCCN)NC(=O)[C@H](CO)NC(=O)[C@H](CCCCN)NC(=O)[C@H](CCCNC(=N)N)NC(=O)[C@H](Cc1ccccc1)NC(=O)[C@H](Cc1ccccc1)NC(=O)[C@H](CC(=O)O)NC(=O)CNC(=O)[C@H](CC(C)C)NC(=O)[C@@H](N)CC(C)C)C(=O)NCC(=O)N[C@@H](CCCCN)C(=O)N[C@@H](CCC(=O)O)C(=O)N[C@@H](Cc1ccccc1)C(=O)N[C@@H](CCCCN)C(=O)N[C@@H](CCCNC(=N)N)C(=O)N[C@H](C(=O)N[C@H](C(=O)N[C@@H](CCC(N)=O)C(=O)N[C@@H](CCCNC(=N)N)C(=O)N[C@H](C(=O)N[C@@H](CCCCN)C(=O)N[C@@H](CC(=O)O)C(=O)N[C@@H](Cc1ccccc1)C(=O)N[C@@H](CC(C)C)C(=O)N[C@@H](CCCNC(=N)N)C(=O)N[C@@H](CC(N)=O)C(=O)N[C@@H](CC(C)C)C(=O)N[C@H](C(=O)N1CCC[C@H]1C(=O)N[C@@H](CCCNC(=N)N)C(=O)N[C@H](C(=O)N[C@@H](CCC(=O)O)C(=O)N[C@@H](CO)C(=O)O)[C@@H](C)O)C(C)C)[C@@H](C)CC)C(C)C)[C@@H](C)CC [CATHELICIDIN]
MBC (Streptococcus pneumoniae [1]): 1000 µg/mL (≈ 223 µM) | MIC (Streptococcus pneumoniae [1]): 500 µg/mL (≈ 111 µM) | MBC (Streptococcus pneumoniae [2]): > 2000 µg/mL | MIC (Streptococcus pneumoniae [2]): 2000 µg/mL | MBC (Streptococcus pneumoniae [3]): 250 µg/mL (≈ 55.6 µM) | MIC (Streptococcus pneumoniae [3]): 125 µg/mL (≈ 27.8 µM) | MIC (Streptococcus pneumoniae [4]): 0.125 µg/mL (≈ 0.0278 µM) | MBC (Streptococcus pneumoniae [5]): 500 µg/mL (≈ 111 µM) | MIC (Streptococcus pneumoniae [5]): 250 µg/mL (≈ 55.6 µM) | MBC (Streptococcus pneumoniae [6]): > 2000 µg/mL | MIC (Streptococcus pneumoniae [6]): 2000 µg/mL (≈ 445 µM) | MBC (Streptococcus pneumoniae [7]): > 2000 µg/mL | MIC (Streptococcus pneumoniae [7]): 2000 µg/mL (≈ 445 µM) | MBC (Streptococcus pneumoniae [8]): > 2000 µg/mL | MIC (Streptococcus pneumoniae [8]): 2000 µg/mL | MBC (Streptococcus pneumoniae [9]): 250 µg/mL (≈ 55.6 µM) | MIC (Streptococcus pneumoniae [9]): 125 µg/mL (≈ 27.8 µM) | MBC (Streptococcus pneumoniae [10]): 250 µg/mL (≈ 55.6 µM) | MIC (Streptococcus pneumoniae [10]): 125 µg/mL (≈ 27.8 µM) | MBC (Streptococcus pneumoniae [11]): 1000 µg/mL (≈ 223 µM) | MIC (Streptococcus pneumoniae [11]): 500 µg/mL (≈ 111 µM) | MBC (Streptococcus pneumoniae [12]): 250 µg/mL (≈ 55.6 µM) | MIC (Streptococcus pneumoniae [12]): 125 µg/mL (≈ 27.8 µM) | MBC (Streptococcus pneumoniae [13]): 250 µg/mL (≈ 55.6 µM) | MIC (Streptococcus pneumoniae [13]): 64 µg/mL (≈ 14.2 µM) | MIC (Streptococcus pneumoniae [14]): 12 µg/mL (≈ 2.67 µM) | MIC (Streptococcus pneumoniae [15]): 12 µg/mL (≈ 2.67 µM) | MIC (Streptococcus pneumoniae [16]): 0.125 µg/mL (≈ 0.0278 µM) | MIC (Streptococcus pneumoniae [17]): 0.125 µg/mL (≈ 0.0278 µM)

CC[C@H]1OC(=O)[C@H](C)[C@@H](O[C@H]2C[C@@](C)(OC)[C@@H](O)[C@H](C)O2)[C@H](C)[C@@H](O[C@@H]2O[C@H](C)C[C@H](N(C)C)[C@H]2O)[C@](C)(O)C[C@@H](C)C(=O)[C@H](C)[C@@H](O)[C@]1(C)O [ERYTHROMYCIN]
MBC (Streptococcus pneumoniae [18]): 32 µg/mL (≈ 43.6 µM) | MIC (Streptococcus pneumoniae [18]): 16 µg/mL (≈ 21.8 µM) | MBC (Streptococcus pneumoniae [1]): 16 µg/mL (≈ 21.8 µM) | MIC (Streptococcus pneumoniae [1]): 2 µg/mL (≈ 2.73 µM) | MBC (Streptococcus pneumoniae [19]): 4 µg/mL (≈ 5.45 µM) | MIC (Streptococcus pneumoniae [19]): 0.5 µg/mL (≈ 0.681 µM) | MBC (Streptococcus pneumoniae [20]): 32 µg/mL (≈ 43.6 µM) | MIC (Streptococcus pneumoniae [20]): 8 µg/mL (≈ 10.9 µM) | MBC (Streptococcus pneumoniae [5]): 4 µg/mL (≈ 5.45 µM) | MIC (Streptococcus pneumoniae [5]): 0.25 µg/mL (≈ 0.341 µM) | MBC (Streptococcus pneumoniae [21]): > 64 µg/mL | MIC (Streptococcus pneumoniae [21]): 4 µg/mL (≈ 5.45 µM) | MBC (Streptococcus pneumoniae [22]): 4 µg/mL (≈ 5.45 µM) | MIC (Streptococcus pneumoniae [22]): 0.5 µg/mL (≈ 0.681 µM) | MBC (Streptococcus pneumoniae [9]): 4 µg/mL (≈ 5.45 µM) | MIC (Streptococcus pneumoniae [9]): 0.5 µg/mL (≈ 0.681 µM) | MBC (Streptococcus pneumoniae [11]): 8 µg/mL (≈ 10.9 µM) | MIC (Streptococcus pneumoniae [11]): 1 µg/mL (≈ 1.36 µM) | MBC (Streptococcus pneumoniae [12]): 4 µg/mL (≈ 5.45 µM) | MIC (Streptococcus pneumoniae [12]): 0.5 µg/mL (≈ 0.681 µM) | MBC (Streptococcus pneumoniae [23]): > 64 µg/mL | MIC (Streptococcus pneumoniae [23]): 8 µg/mL (≈ 10.9 µM) | MBC (Streptococcus pneumoniae [24]): 2 µg/mL (≈ 2.73 µM) | MIC (Streptococcus pneumoniae [24]): 0.125 µg/mL (≈ 0.17 µM)
